KCNQ1 act: human KCNQ1 channel potentiation or activation; 310,000 compounds, 0.35% hits; CHO-K1 KCNQ1, thallium flux FluxOR fluorescence; hits give high values; P51787; B-score at 10 µM; AID 2648;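 active means fluorescence ratio B-score, a plate-corrected score, at least three library SD, with initial intensity B-score within 5 SD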
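Medium – assay buffer, equal DMSO in all wells · Material – CHO-K1 cell line with stable KCNQ1 potassium channel expression · Signal – kinetic FluxOR thallium fluorescence, 10-s 1-Hz baseline, 110-s post-stimulus read · Compound – single concentration per compound, DMSO matched to controls · Schedule – 37 °C overnight plating, 90-min dark dye load, 20-min compound pretreatment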
hERG rescue: shields human hERG channel from block by proarrhythmic agents; Q12809; CHO-hERG, FluxOR thallium flux, dofetilide IC70 present; activation (rescue from dofetilide block), less the hit threshold, % at 10 µM; 310,000 compounds, 0.51% hits; AID 1511;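 active means activation above the mean of controls blocked by dofetilide plus 5 SD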;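 further: thallium influx through hERG after potassium depolarization seen as dye fluorescence rise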
KCNK3 block: human KCNK3 channel inhibition, primary screen. 340,000 compounds, 0.84% hits. CHO-KCNK3 thallium flux, FluxOR fluorescence; hits give low values. AID 602410. O14649. B-score at 10 µM;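 active means B-score under library mean minus 4 SD, starting fluorescence ratio at most library mean plus 5 SD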;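 further: more negative B-score means stronger inhibition of thallium flux through KCNK3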
Kir21 block: blocks the mouse Kir2.1 inward-rectifier potassium channel; P35561; HEK293-Kir2.1, FluxOR thallium flux fluorescence; hits give low values; B-score at 10 µM; 310,000 compounds, 0.85% hits;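 active means fluorescence ratio B-score at or below minus 3 SD of library scores, with starting-brightness B-score within 2 SD, cut at about -4.2 in these data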;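 further: channel flux triggered by added potassium and thallium sulfate stimulus; B-score of peak minus minimum fluorescence over baseline after thallium stimulus; more negative B-score means stronger Kir2.1 block with less thallium influx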
KCNQ1 inh: blocks the human KCNQ1 potassium channel. AID 2642. P51787. B-score at 10 µM. 310,000 compounds, 1.3% hits. CHO-K1 KCNQ1, FluxOR thallium flux fluorescence; hits give high values;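 active means compounds whose thallium flux B-score, printed positive for inhibition, exceeds three library SD while starting fluorescence stays within three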;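 further: channel opened by potassium depolarization with thallium stimulus after 20 min compound exposure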
KCNK9 block: human KCNK9 channel inhibition; Q9NPC2; HEK293 KCNK9, FluxOR thallium flux fluorescence; hits give low values; B-score at 10 µM; 310,000 compounds, 1.2% hits; AID 488922;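 active means ratio B-score over 3 SD below the library mean, with starting fluorescence within 5 SD of its mean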;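 further: negative B-score means less thallium flux so channel inhibition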
Target sequence (Q9NPC2 whole entry, looked up): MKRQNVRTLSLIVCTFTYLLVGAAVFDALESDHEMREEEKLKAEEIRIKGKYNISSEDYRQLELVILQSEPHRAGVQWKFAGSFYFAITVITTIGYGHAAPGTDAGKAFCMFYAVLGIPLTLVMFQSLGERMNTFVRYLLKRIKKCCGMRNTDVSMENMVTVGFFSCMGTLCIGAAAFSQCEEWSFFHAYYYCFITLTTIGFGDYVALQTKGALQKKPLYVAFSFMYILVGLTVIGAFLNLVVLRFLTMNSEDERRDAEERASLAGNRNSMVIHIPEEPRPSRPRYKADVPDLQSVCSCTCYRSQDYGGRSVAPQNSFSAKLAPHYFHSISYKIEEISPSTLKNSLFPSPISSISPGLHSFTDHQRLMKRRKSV
KCNK9 inh conf: confirmation of human KCNK9 potassium channel inhibitors; HEK293 KCNK9 cells, FluxOR thallium flux fluorescence; 4,900 compounds, 43% hits; shares compounds with KCNK9 block; AID 492992; inhibition, % at 10 µM;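 active means thallium signal inhibited by more than 5 SD of the compound-free buffer control wells, on both duplicate plates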
Kir2-1 spec: mouse Kir2.1 off-target activity of KCNK9 modulators; AID 492993; inhibition, % at 10 µM; 4,900 compounds, 4% hits; shares compounds with KCNK9 block; Kir2.1 cells, FluxOR thallium flux fluorescence;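 active means thallium signal drop more than 5 SD beyond the mean of the no-compound control wells, seen in both duplicate plates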;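 further: signal is fluorescence rise after thallium addition divided by baseline fluorescence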
KCNK9 uninduced: non-induced cell nonspecific activity of KCNK9 modulators; shares compounds with KCNK9 block; inhibition, % at 10 µM; non-induced KCNK9-HEK293, FluxOR thallium flux; 4,900 compounds, 40% hits;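 active means thallium signal drop beyond 5 SD of the untreated control mean, on both duplicate plates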
A number is an active result; – = inactive; · = no result shown. This is a sample that favours compounds with a hit; in the whole collection about 3.8% have one here.

SMILES	KCNQ1 act	hERG rescue	KCNK3 block	Kir21 block	KCNQ1 inh	KCNK9 block	KCNK9 inh conf	Kir2-1 spec	KCNK9 uninduced
CC1CN(C(=O)N2c3ccccc3Sc3ccccc32)C(C)CC1=O (centres undefined)	–	5.3	–	–	–	-8.1	30%	–	29%
CC1CN(CC(=O)Nc2ccc(S(N)(=O)=O)cc2)CC(C)O1 (centres undefined)	–	–	–	–	–	–	·	·	·
Cc1nc(N2CCCCC2C)c2c(C)c(C(=O)Nc3ccccc3C(F)(F)F)sc2n1 (centres undefined)	–	–	–	–	9	-14	55%	–	42%
CC(=O)OC1CC(C)(C)N(OC(=O)CCCN2C(=O)c3ccccc3C2=O)C(C)(C)C1	–	–	–	–	–	–	–	–	–
Cc1ccc(-c2ccc(SCC(=O)N3CCc4ccccc43)nn2)cc1	–	–	·	–	–	–	·	·	·
CC(C)OC(=O)CSc1nc(Cc2cccs2)nc2ccccc12	–	–	–	-4.4	–	-12	54%	45%	32%
C=CCN1C(=O)C(Cc2ccccc2)S/C1=N/N=C/c1cccs1 (centres undefined)	–	–	–	–	8	–	–	–	–
COc1ccc(OC)c(S(=O)(=O)N2CCN(c3c(C)cccc3C)CC2)c1	–	–	–	–	–	-11	52%	–	34%
CC1CCC(C(C)C)C(OC(=O)C[n+]2cc(-c3ccc(Cl)cc3)n3c2CCC3)C1 (centres undefined)	–	–	–	–	–	-12.7	47.5%	43.5%	–
Cc1ccc(C(=O)NCCN2C3=NC[C@H](Cc4ccc(O)cc4)N3C[C@H]2Cc2ccc(O)cc2)cc1Br	–	–	–	–	–	–	·	·	·
Cc1cc2cc(CN(Cc3cccs3)C(c3nnnn3C(C)(C)C)C(C)C)c3nnnn3c2cc1C (centres undefined)	–	–	–	–	–	-9.8	59%	–	49%
O=C(CN1CCc2ccccc21)NCc1ccccc1Cl	–	–	–	–	–	–	–	–	–
N#Cc1c(-c2ccccc2)nc(SCC(=O)N2c3ccccc3Sc3ccccc32)[nH]c1=O	–	–	–	–	–	–	–	–	25.0%
CCCCCCCOC(=O)C[N+](C)(C)CCOC1CC2CCC1(C)C2(C)C (centres undefined)	–	–	–	-8.24	13	-11.4	54.5%	73.0%	22.0%
CN(C)CC/C=C1\c2ccc(F)cc2Sc2cc(F)c(Cl)cc21	–	–	–	–	–	–	–	45.0%	–
Cc1ccc(C)c(S(=O)(=O)N2CCN(C(=O)c3n[nH]c(=O)c4ccccc34)CC2)c1	·	·	–	·	·	·	·	·	·
O=C(C[n+]1ccccc1)Nc1ccccc1C(F)(F)F	–	–	–	–	–	–	·	·	·
CC(C)Oc1ccc(/C(O)=C2/C(=O)C(=O)N(CCN3CCNCC3)C2c2ccc(C(C)C)cc2)cc1 (centres undefined)	–	–	–	–	–	–	·	·	·
COc1ccc(Nc2nc(N3CCN(S(=O)(=O)N(C)C)CC3)nc3ccccc23)cc1	–	–	–	–	–	–	·	·	·
COc1ccc(/C=C/C(=O)c2ccccc2)cc1COc1ccccc1F	–	–	-11.6	–	–	-11.6	50.0%	–	32.0%
COc1ccc(OC)c(/C=N\NC(=O)c2cc3c(ccc4ccccc43)o2)c1	–	–	–	–	–	–	·	·	·
COc1ccc(S(=O)(=O)N2CCCOC2CNC(=O)C(=O)NC2CCCC2)cc1 (centres undefined)	–	–	–	–	–	–	·	·	·
COc1cc(CN2CCN(Cc3ccccc3C(F)(F)F)CC2)cc(OC)c1OC	–	–	–	–	–	–	–	–	–
COc1cccc(-c2nnc(SCC(=O)Nc3ccc4c(c3)OCCO4)n2Cc2ccco2)c1	–	–	–	–	–	-16.4	63.5%	–	37.0%
SC(COCc1ccccc1)CN1CCN(Cc2ccc3c(c2)OCO3)CC1 (centres undefined)	–	–	–	–	–	–	–	–	–
SMILES	KCNQ1 act	hERG rescue	KCNK3 block	Kir21 block	KCNQ1 inh	KCNK9 block	KCNK9 inh conf	Kir2-1 spec	KCNK9 uninduced
O=C(CCNC(=O)c1ccc([N+](=O)[O-])cc1)NCc1ccco1	·	·	–	·	·	·	·	·	·
Cc1cccc(C(C)C)c1NC(=O)CN1C(=O)NC2(CCc3ccccc32)C1=O (centres undefined)	–	–	–	–	–	–	·	·	·
O/N=C/c1cc(Br)ccc1OCc1cccc(F)c1	–	–	–	–	–	-8.88	45.5%	–	34.0%
O=C(NN1CCCCCC1)c1ccccc1F	·	·	–	·	·	·	·	·	·
O=C(/C=C/c1ccc(N2CCC(c3ccccc3)=N2)cc1)c1ccccc1	–	–	·	–	–	–	·	·	·
O=C(Nc1ncc(S(=O)(=O)c2ccc([N+](=O)[O-])cc2)s1)c1ccccc1F	–	–	–	–	–	–	·	·	·
CCc1ccc(CNC(=O)CCCC(=O)n2nc(C)c3ccccc32)cc1	–	–	–	–	–	–	·	·	·
Cn1c(=O)n(C)c2cc(NC(=O)CSc3ccccc3)ccc21	–	–	–	–	–	–	·	·	·
COc1ccc(OC)c(Nc2cc(-c3ccccc3)nc(N)n2)c1	–	–	·	–	–	-8.22	32.5%	–	–
CC1(C)C[C@@H]1C(=O)N/C(=C\CCCCSC[C@H](N)C(=O)O)C(=O)O	·	·	–	·	·	·	·	·	·
COc1ccc(OC)c(S(=O)(=O)N2CCN(C(=O)CCc3ccccc3)CC2)c1	–	–	–	–	–	–	·	·	·
CCOC(=O)C1CCN(Cc2coc3c(Cl)cc(Cl)cc3c2=O)CC1	–	–	–	–	–	–	–	–	–
Cc1ccc(Cl)c(OCCCN(C)Cc2ccccc2)c1	–	–	–	–	–	–	–	–	–
CCOC(=O)c1c(NC(=O)CN2CCN(C(=O)c3ccco3)CC2)sc(C)c1C	–	–	–	–	–	–	·	·	·
O=C(CCc1ccccc1)C(=O)N1CCCC(C(=O)c2cccc(Cl)c2)C1 (centres undefined)	–	–	–	–	–	–	–	31.5%	37.0%
Cc1ccc(C)c(OCC(O)CN2CCN(CCN3C(=O)c4cccc5cccc(c45)C3=O)CC2)c1 (centres undefined)	–	–	–	–	–	–	–	–	–
Cc1ccc(S(=O)(=O)NCC(=O)OCC(=O)NCc2ccco2)cc1	·	·	–	·	·	·	·	·	·
Cc1ccc2nc(-c3ccncc3)cc(-c3ccccc3)c2c1	–	–	–	–	–	–	·	·	·
COc1ccc(CC2(C)OC(c3ccc(C)cc3)=NN2C(C)=O)cc1 (centres undefined)	–	–	–	–	–	–	–	–	–
O=[N+]([O-])c1ccccc1-c1nc(-c2ccc(Br)o2)no1	–	–	–	–	–	–	·	·	·

Screening results (PubChem)
